Data: ChEMBL document CHEMBL3588789, “Synthesis and Pharmacokinetic Evaluation of Siderophore Biosynthesis Inhibitors for Mycobacterium tuberculosis” (J Med Chem, 2015)

Experiments:
[1] = Inhibition of Mycobacterium tuberculosis MbtA expressed in Escherichia coli using [32P]PPi, ATP and salicylic acid incubated for 20 mins by liquid scintillation counting method; details: read-out: Ki(app)
[2] = tested on: Mycobacterium tuberculosis; test: Antimicrobial activity against Mycobacterium tuberculosis H37Rv grown in GAS medium without ferric ammonium citrate at pH 6.6 incubated for 10 to 14 days by broth microdilution method; type: functional
[3] = Ratio of MIC for antimicrobial activity against Mycobacterium tuberculosis H37Rv to KI)app) for inhibition of Mycobacterium tuberculosis MbtA expressed in Escherichia coli
[4] = AUC (0 to infinity) in Sprague-Dawley rat at 2.5 mg/kg, iv by LC-MS/MS method; type: ADME, organism-based; parameters: dose 2.5 mg/kg, route intravenous, time infinity; details: in vivo
Procedure, shortened: (§1)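 Female Sprague-Dawley rats (250–274 g) with dual jugular/femoral vein catheters, 3 per compound, given a single 2.5 mg/kg bolus into the jugular catheter over 5 s, 3 days after oral dosing. Vehicle was 0.05% sodium carboxymethylcellulose or 25% hydroxypropyl-β-cyclodextrin in water. Femoral blood sampled at 0–480 min into K2EDTA. Plasma analysed by LC–MS/MS with an internal standard. Non-compartmental analysis.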

[5] = Clearance in Sprague-Dawley rat at 2.5 mg/kg, iv by LC-MS/MS method; type: ADME, organism-based; details: in vivo; procedure, shortened: as §1
[6] = Terminal half life in Sprague-Dawley rat at 2.5 mg/kg, iv by LC-MS/MS method; type: ADME, organism-based; details: in vivo, read-out: beta t1/2
[7] = (§2) Cmax in Sprague-Dawley rat at 25 mg/kg, po by LC-MS/MS method; type: ADME, organism-based; parameters: dose 25 mg/kg, route oral; details: Sprague-Dawley, in vivo
Procedure, shortened: (§3)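 Female Sprague-Dawley rats (250–274 g), catheterised, 3 per compound, dosed by oral gavage at 25 mg/kg from a 10 mg/mL solution. Femoral-vein blood taken at 0, 15, 30, 45, 60, 120, 240 and 480 min into K2EDTA. Plasma protein-precipitated with an internal standard and quantified by LC–MS/MS against standards in rat plasma. Parameters by non-compartmental analysis.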

[8] = (§4) AUC (0 to infinity) in Sprague-Dawley rat at 25 mg/kg, po by LC-MS/MS method; type: ADME, organism-based; parameters: dose 25 mg/kg, time infinity, route oral; details: Sprague-Dawley, in vivo
[9] = tested on: Rattus norvegicus; test: Oral bioavailability in Sprague-Dawley rat at 25 mg/kg by LC-MS/MS method; type: ADME, organism-based; details: in vivo
Procedure, shortened: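 Crossover in the same 3 female Sprague-Dawley rats: 25 mg/kg by oral gavage, then after a 3-day washout 2.5 mg/kg iv bolus. Serial femoral plasma quantified by LC–MS/MS. AUCs by non-compartmental analysis. Absolute bioavailability calculated individually for each rat from its oral and iv data.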

[10] = tested on: Caco-2; test: (§5) Apparent permeability from apical to basolateral side in human Caco2 cells after 30 to 120 mins by HPLC method; type: ADME, cell-based
Procedure, shortened: (§6)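 Caco-2 cells (passage 50–70) grown 21 days on Transwell inserts, used only where TEER >300. Apical buffer pH 6.0, basolateral pH 7.4, 60 min preincubation. Compound dosed from a 20 mM DMSO stock with lucifer yellow on the donor side. Samples analysed by HPLC. Papp = (dQ/dt)/(A·C0) from cumulative sampling. Efflux ratio from B–A and A–B values.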

[11] = tested on: Caco-2; test: (§7) Apparent permeability from basolateral to apical side in human Caco2 cells after 30 to 120 mins by HPLC method; type: ADME, cell-based; procedure, shortened: as §6
[12] = tested on: Caco-2; test: (§8) Efflux ratio in human Caco2 cells after 30 to 120 mins by HPLC method; type: ADME, cell-based; procedure, shortened: as §6
[13] = tested on: HepG2; test: Cytotoxicity against human HepG2 cells assessed as reduction in cell viability incubated for 48 hrs by MTT assay; type: cell-based; details: hepg2, 48 h
Procedure, shortened: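 HepG2 cells (2.5–5.0 × 10^4 per well) in EMEM with 10% FBS, in triplicate. Final compound concentrations 1–200 μM diluted from 20 mM DMSO stocks. Controls were 1% DMSO and 1% Triton X-100. Incubated 48 h at 37 °C under 5% CO2.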

[14] = Ratio of Cmax in Sprague-Dawley rat at 25 mg/kg, po to MIC for antimicrobial activity against Mycobacterium tuberculosis H37Rv; type: ADME, organism-based; details: in vivo
Procedure, shortened: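 Female Sprague-Dawley rats (250–274 g, catheterised; 3 per compound) got a 25 mg/kg gavage dose from a 10 mg/mL solution. Plasma drawn 0–480 min was read by LC–MS/MS, and Cmax was taken by non-compartmental analysis. […] Cmax was divided by MIC.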

[15] = tested on: Plasma; test: Drug metabolism in Sprague-Dawley rat plasma assessed as 2',3'-O-Di-acetyl-5'-O-[N-(2-hydroxybenzoyl)sulfamoyl]-adenosine formation at 10 uM; type: ADME, cell-free
[16] = tested on: Plasma; test: Drug metabolism in Sprague-Dawley rat plasma assessed as 5'-O-[N-(Salicyl)sulfamoyl]adenosine formation at 10 uM; type: ADME, cell-free
[17] = Cmax in BALB/c mouse; type: ADME, organism-based; details: in vivo
[18] = AUC in BALB/c mouse; type: ADME, organism-based; details: in vivo
[19] = tested on: Liver; test: Half life in mouse liver microsomes at 1 uM in presence of NADPH by LC-MS/MS method; type: ADME
Procedure, shortened: (§9)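 Liver microsomes (rat, mouse or pooled human, 0.5 mg/mL) in 100 mM potassium phosphate pH 7.4 with 10 mM MgCl2 and 1.0 μM compound. Preincubated, then NADPH added (water for control). Incubated 60 min at 37 °C. Acetonitrile quench, centrifugation, supernatant analysed by LC–MS/MS.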

[20] = tested on: Liver microsome; test: Half life in rat liver microsomes at 1 uM in presence of NADPH by LC-MS/MS method; type: ADME; procedure, shortened: as §9
[21] = tested on: Liver microsome; test: Half life in human liver microsomes at 1 uM in presence of NADPH by LC-MS/MS method; type: ADME; procedure, shortened: as §9
[22] = Solubility in water; type: physicochemical; details: buffer
[23] = Stability in pH 1 buffer solutions assessed as compound degradation after 24 hrs at 37 degC; type: physicochemical; details: read-out: Drug degradation
Procedure, shortened: (§10)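 Compound held at pH 1 or pH 12 for 24 h at 37 °C, with degradation measured.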

[24] = Stability in pH 12 buffer solutions assessed as compound degradation after 24 hrs at 37 degC; type: physicochemical; details: read-out: Drug degradation; procedure, shortened: as §10
[25] = tested on: Rattus norvegicus; test: as §2; type: ADME, organism-based; parameters: dose 25 mg/kg, route oral; details: in vivo, BLD = below limit of detection; procedure, shortened: as §3
[26] = tested on: Rattus norvegicus; test: as §4; type: ADME, organism-based; parameters: dose 25 mg/kg, time infinity, route oral; details: in vivo, BLD = below limit of detection
[27] = as §5; type: ADME, cell-based; details: caco-2; procedure, shortened: as §6
[28] = as §7; type: ADME, cell-based; details: caco-2; procedure, shortened: as §6
[29] = as §8; type: ADME, cell-based; details: caco-2; procedure, shortened: as §6

SMILES	Ki [1]	MIC [2]	Ratio [3]	AUC(0-inf) [4]	clearance [5]	half-life [6]	Cmax [7]	AUC(0-inf) [8]	F [9]	Papp [10]	Papp [11]	CC50 [13]	further results
CCN(CC)CC.O=C(NS(=O)(=O)NC[C@H]1O[C@@H](n2cnc3c(NC4CC4)nc(-c4ccccc4)nc32)[C@H](O)[C@@H]1O)c1ccccc1O	0.76 nM	6.25 µM	8224	3070 ng·h/mL	13.6 mL/min/kg	15.5 min	100 ng/mL	66.7 ng·h/mL	0.3%	0.52 ×10⁻⁶ cm/s	1.8 ×10⁻⁶ cm/s	–	Ratio [12]: 3.45
CCN(CC)CC.Nc1ncnc2c1ncn2[C@@H]1O[C@H](CNS(=O)(=O)NC(=O)c2ccccc2O)[C@@H](O)[C@H]1O	3.7 nM	0.19 µM	51	5070 ng·h/mL	8.4 mL/min/kg	10.6 min	700 ng/mL	–	3.5%	1.23 ×10⁻⁶ cm/s	0.86 ×10⁻⁶ cm/s	> 200000 nM	Ratio [14]: 7
NNC(=O)c1ccncc1 [ISONIAZID]	–	–	–	–	–	–	13500 ng/mL	–	65%	–	–	–	–
CC(=O)Oc1ccccc1C(=O)NS(=O)(=O)OC[C@H]1O[C@@H](n2cnc3c(N)ncnc32)[C@H](OC(C)=O)[C@@H]1OC(C)=O.CCN(CC)CC	–	–	–	–	–	–	30 ng/mL	48.3 ng·h/mL	–	–	–	–	Drug metabolism [15]: metabolite_detected; Drug metabolism [16]: metabolite_detected
CCN(CC)CC.O=C(NS(=O)(=O)NC[C@H]1O[C@@H](n2cnc3c(NC4CC4)ncnc32)[C@H](O)[C@@H]1O)c1ccccc1O	1.5 nM	0.098 µM	65	3480 ng·h/mL	9.6 mL/min/kg	15.1 min	140 ng/mL	302 ng·h/mL	1%	–	–	–	–
CCN(CC)CC.Nc1ccc(C(=O)NS(=O)(=O)NC[C@H]2O[C@@H](n3cnc4c(N)ncnc43)[C@H](O)[C@@H]2O)c(O)c1	8.9 nM	3.12 µM	351	1050 ng·h/mL	46.3 mL/min/kg	10.6 min	90 ng/mL	280 ng·h/mL	3.7%	–	–	> 200000 nM	–
CCN(CC)CC.Nc1ncnc2c1ncn2[C@@H]1O[C@H](COS(=O)(=O)NC(=O)c2ccccc2O)[C@@H](O)[C@H]1O	–	0.39 µM	–	8650 ng·h/mL	4.9 mL/min/kg	11 min	400 ng/mL	1100 ng·h/mL	1.3%	1.23 ×10⁻⁶ cm/s	0.96 ×10⁻⁶ cm/s	> 200000 nM	Cmax [17]: 1200 ng/mL; AUC [18]: 977 ng·h/mL; t1/2 [19]: > 30 min; t1/2 [20]: > 30 min; t1/2 [21]: > 30 min; solubility [22]: > 50 mg/mL; degraded at 24 h [23]: < 5%; degraded at 24 h [24]: < 5%; Ratio [12]: 0.78
CCN(CC)CC.Nc1nc(-c2ccccc2)nc2c1ncn2[C@@H]1O[C@H](CNS(=O)(=O)NC(=O)c2ccccc2O)[C@@H](O)[C@H]1F	1.6 nM	1.56 µM	975	33000 ng·h/mL	1.3 mL/min/kg	121 min	500 ng/mL	2330 ng·h/mL	0.8%	–	–	> 200000 nM	–
CCN(CC)CC.Nc1ncnc2c1ncn2[C@@H]1O[C@H](CNS(=O)(=O)NC(=O)c2ccccc2O)C[C@H]1F	3 nM	0.78 µM	260	16000 ng·h/mL	2.6 mL/min/kg	62 min	560 ng/mL	3300 ng·h/mL	2%	–	–	–	–
CCN(CC)CC.Nc1ncnc2c1ncn2[C@@H]1O[C@H](CNS(=O)(=O)NC(=O)c2ccccc2O)[C@@H](O)[C@H]1F	1.7 nM	0.19 µM	112	17400 ng·h/mL	2.5 mL/min/kg	32.5 min	460 ng/mL	3130 ng·h/mL	1.8%	4.2 ×10⁻⁶ cm/s	1.34 ×10⁻⁶ cm/s	> 200000 nM	Ratio [12]: 0.32
CC(=O)O[C@@H]1[C@H](OC(C)=O)[C@@H](COS(=O)(=O)NC(=O)c2ccccc2O)O[C@H]1n1cnc2c(N)ncnc21.CCN(CC)CC	–	–	–	–	–	–	–	–	–	–	–	–	Cmax [25]: BLD; AUC [26]: BLD; Papp A→B [27]: 0.62 ×10⁻⁶ cm/s; Papp B→A [28]: 0.97 ×10⁻⁶ cm/s; efflux ratio [29]: 1.55
